In assay [1] the test system is Streptococcus pneumoniae. Briefly: Antibacterial activity against Streptococcus pneumoniae SPN102 overexpressing LigA by NCCLS broth microdilution method. It counts as functional. The procedure, abridged:
(§1)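 MIC measured on the LigA-overexpressing strain, in duplicate on different days. The reported MIC is the geometric mean of the two. The maximum test concentration was 64 μg/mL.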
On the technique in general: Broth dilution looks for growth in wells or tubes with falling amounts of substance.

Assay [2] deals with Streptococcus pneumoniae. Nature of the assay: Antibacterial activity against Streptococcus pneumoniae SPN100 by NCCLS broth microdilution method. It counts as functional.
A short description of assay [3]: Inhibition of NAD-dependent LigA in Streptococcus pneumoniae SPN100 after 20 mins by FRET assay. The procedure, abridged:
(§2)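 LigA enzyme assay with NAD+ at a low multiple of its Km (around 1–10 μM). Percent inhibition was measured at 2-fold serial dilutions of compound, and IC50 was interpolated. The reported value is the geometric mean of at least 2 determinations.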

For assay [4], the system named is Streptococcus pneumoniae. Briefly: Ratio of MIC for Streptococcus pneumoniae SPN102 to MIC for Streptococcus pneumoniae SPN100.
Assay [5] has as its system Haemophilus influenzae. Nature of the assay: Ratio of MIC for AcrABTolC deficient Haemophilus influenzae HIN101 to MIC for Haemophilus influenzae HIN102 overexpressing LigA. It counts as functional. The procedure, abridged: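 MICs for parental HIN101 and isogenic LigA-overexpressing HIN102 were each run in duplicate on different days, up to 64 μg/mL, using geometric-mean values. A difference of at least 4-fold on both occasions was taken to mean the LigA mode of action in the parental strain.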

Assay [6] is described as follows: Inhibition of NAD-dependent LigA in AcrABTolC deficient Haemophilus influenzae HIN101 after 20 mins by FRET assay. The procedure, abridged:
as §2

Assay [7] relates to Haemophilus influenzae. Briefly: Antibacterial activity against AcrABTolC deficient Haemophilus influenzae HIN101 by NCCLS broth microdilution method. It counts as functional.
Assay [8] relates to Haemophilus influenzae. Nature of the assay: Antibacterial activity against Haemophilus influenzae HIN102 overexpressing LigA by NCCLS broth microdilution method. It counts as functional. The procedure, abridged: as §1

Converted amounts (≈) assume the structure as drawn.

In general, IC50 refers to the concentration that inhibits the measured activity by half. Lower therefore signals greater potency. On to `C[C@H]1O[C@@H](n2cnc3c(N)nc(OC4CCCC4)nc32)[C@H](O)[C@@H]1CC1CCCCC1`, for which the MIC in the assay on Streptococcus pneumoniae [1] and against Streptococcus pneumoniae [2] was 16 µg/mL (≈ 38.5 µM) throughout. Further, the IC50 in assay [3] is 300 nM. The Ratio in the assay with Streptococcus pneumoniae [4] is reported as 64.

For `Nc1nc(OC2CCC3CCCCC3C2)nc2c1ncn2C1CCCO1` (stereo not given), in the assay on Haemophilus influenzae [5], the Ratio is reported as 16. The MIC against Streptococcus pneumoniae [2] was 2 µg/mL (≈ 5.6 µM); against Haemophilus influenzae [7] it was 8 µg/mL (≈ 22.4 µM); in the assay on Haemophilus influenzae [8] it was 8 µg/mL (≈ 22.4 µM). For the same compound, the results for the IC50 in assay [3] and in assay [6] were 60 nM and 860 nM, respectively.

As to `C[C@H]1O[C@@H](n2cnc3c(N)nc(OC4CCCC4)nc32)[C@H](O)[C@@H]1Oc1ccccc1`, the MIC worked out at 2 µg/mL (≈ 4.86 µM) in the assay on Streptococcus pneumoniae [2] and 64 µg/mL (≈ 156 µM) with Haemophilus influenzae [7]. In addition, the IC50 in assay [3] stood at 50 nM; in assay [6] it was 1300 nM.

Consider `Nc1nc(OC2CCC3CCCCC3C2)nc2c1ncn2[C@@H]1O[C@H](CO)[C@@H](O)[C@H]1O` (stereo not given in full), for which the figures for the MIC against Streptococcus pneumoniae [2] and with Haemophilus influenzae [7] were 1 µg/mL (≈ 2.38 µM) and 16 µg/mL (≈ 38.1 µM), respectively. Further, the values for the IC50 in assay [3] and in assay [6] were 80 nM and 400 nM, respectively.

Turning to `C[C@H]1O[C@@H](n2cnc3c(N)nc(OCC45CC6CC(CC(C6)C4)C5)nc32)[C@H](O)[C@@H]1O`, the MIC against Streptococcus pneumoniae [2] worked out at 2 µg/mL (≈ 4.81 µM); against Haemophilus influenzae [7], 32 µg/mL (≈ 77 µM). For the same compound, the values for the IC50 in assay [3] and in assay [6] were 200 nM and 1700 nM, respectively.

For the compound `Nc1nc(OC2CCCC2)nc2c1ncn2[C@@H]1O[C@H](CO)[C@@H](F)[C@H]1O`, the MIC in the assay with Streptococcus pneumoniae [1] is > 64 µg/mL; against Streptococcus pneumoniae [2], 4 µg/mL (≈ 11.3 µM); against Haemophilus influenzae [7] it was 8 µg/mL (≈ 22.6 µM); against Haemophilus influenzae [8], > 64 µg/mL. The Ratio with Haemophilus influenzae [5] came out at 16; in the assay with Streptococcus pneumoniae [4] it was 64. Besides, the IC50 in assay [3] came out at 100 nM; in assay [6], 300 nM.

As to `Nc1nc(OC2CCC3CCCC3C2)nc2c1ncn2C1CCCO1` (stereo not given), the results for the MIC in the assay on Streptococcus pneumoniae [1] and in the assay with Streptococcus pneumoniae [2] were 32 µg/mL (≈ 93.2 µM) and 4 µg/mL (≈ 11.6 µM), respectively. Besides, the IC50 in assay [3] came out at 200 nM. Further, the Ratio with Streptococcus pneumoniae [4] came to 64.

`C[C@H]1O[C@@H](n2cnc3c(N)nc(OC4CCC5CCCCC5C4)nc32)[C@H](O)[C@@H]1O` (stereo not given in full): the Ratio in the assay with Haemophilus influenzae [5] is 16. The MIC in the assay with Streptococcus pneumoniae [2] is 0.5 µg/mL (≈ 1.24 µM); against Haemophilus influenzae [7], 8 µg/mL (≈ 19.8 µM); in the assay on Haemophilus influenzae [8], 32 µg/mL (≈ 79.3 µM). The IC50 turned out to be 40 nM in assay [3] and 260 nM in assay [6].

(Values after ChEMBL document CHEMBL2146477, “Antimicrobial Activity of Adenine-Based Inhibitors of NAD(+)-Dependent DNA Ligase” (ACS Med Chem Lett, 2012).)
